Results from ChEMBL document CHEMBL1153918, “Novel fatty acid synthase (FAS) inhibitors: design, synthesis, biological evaluation, and molecular docking studies” (Bioorg Med Chem, 2009).

Columns and labels:
[1] = system: FAS; experiment: Therapeutic index, ratio of TC50 for human HLF to IC50 for rat liver FAS; details: HLF cells (TC50)
In short: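 In vitro therapeutic index = TC50 (HLF cells, MTT) / IC50 (purified rat liver FAS, NADPH oxidation at 340 nm).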

[2] = biological target: Fatty acid synthase (Rattus norvegicus, UniProt P12785); experiment: Inhibition of rat liver FAS by Coomassie blue staining
Sequence of Fatty acid synthase (P12785 whole entry): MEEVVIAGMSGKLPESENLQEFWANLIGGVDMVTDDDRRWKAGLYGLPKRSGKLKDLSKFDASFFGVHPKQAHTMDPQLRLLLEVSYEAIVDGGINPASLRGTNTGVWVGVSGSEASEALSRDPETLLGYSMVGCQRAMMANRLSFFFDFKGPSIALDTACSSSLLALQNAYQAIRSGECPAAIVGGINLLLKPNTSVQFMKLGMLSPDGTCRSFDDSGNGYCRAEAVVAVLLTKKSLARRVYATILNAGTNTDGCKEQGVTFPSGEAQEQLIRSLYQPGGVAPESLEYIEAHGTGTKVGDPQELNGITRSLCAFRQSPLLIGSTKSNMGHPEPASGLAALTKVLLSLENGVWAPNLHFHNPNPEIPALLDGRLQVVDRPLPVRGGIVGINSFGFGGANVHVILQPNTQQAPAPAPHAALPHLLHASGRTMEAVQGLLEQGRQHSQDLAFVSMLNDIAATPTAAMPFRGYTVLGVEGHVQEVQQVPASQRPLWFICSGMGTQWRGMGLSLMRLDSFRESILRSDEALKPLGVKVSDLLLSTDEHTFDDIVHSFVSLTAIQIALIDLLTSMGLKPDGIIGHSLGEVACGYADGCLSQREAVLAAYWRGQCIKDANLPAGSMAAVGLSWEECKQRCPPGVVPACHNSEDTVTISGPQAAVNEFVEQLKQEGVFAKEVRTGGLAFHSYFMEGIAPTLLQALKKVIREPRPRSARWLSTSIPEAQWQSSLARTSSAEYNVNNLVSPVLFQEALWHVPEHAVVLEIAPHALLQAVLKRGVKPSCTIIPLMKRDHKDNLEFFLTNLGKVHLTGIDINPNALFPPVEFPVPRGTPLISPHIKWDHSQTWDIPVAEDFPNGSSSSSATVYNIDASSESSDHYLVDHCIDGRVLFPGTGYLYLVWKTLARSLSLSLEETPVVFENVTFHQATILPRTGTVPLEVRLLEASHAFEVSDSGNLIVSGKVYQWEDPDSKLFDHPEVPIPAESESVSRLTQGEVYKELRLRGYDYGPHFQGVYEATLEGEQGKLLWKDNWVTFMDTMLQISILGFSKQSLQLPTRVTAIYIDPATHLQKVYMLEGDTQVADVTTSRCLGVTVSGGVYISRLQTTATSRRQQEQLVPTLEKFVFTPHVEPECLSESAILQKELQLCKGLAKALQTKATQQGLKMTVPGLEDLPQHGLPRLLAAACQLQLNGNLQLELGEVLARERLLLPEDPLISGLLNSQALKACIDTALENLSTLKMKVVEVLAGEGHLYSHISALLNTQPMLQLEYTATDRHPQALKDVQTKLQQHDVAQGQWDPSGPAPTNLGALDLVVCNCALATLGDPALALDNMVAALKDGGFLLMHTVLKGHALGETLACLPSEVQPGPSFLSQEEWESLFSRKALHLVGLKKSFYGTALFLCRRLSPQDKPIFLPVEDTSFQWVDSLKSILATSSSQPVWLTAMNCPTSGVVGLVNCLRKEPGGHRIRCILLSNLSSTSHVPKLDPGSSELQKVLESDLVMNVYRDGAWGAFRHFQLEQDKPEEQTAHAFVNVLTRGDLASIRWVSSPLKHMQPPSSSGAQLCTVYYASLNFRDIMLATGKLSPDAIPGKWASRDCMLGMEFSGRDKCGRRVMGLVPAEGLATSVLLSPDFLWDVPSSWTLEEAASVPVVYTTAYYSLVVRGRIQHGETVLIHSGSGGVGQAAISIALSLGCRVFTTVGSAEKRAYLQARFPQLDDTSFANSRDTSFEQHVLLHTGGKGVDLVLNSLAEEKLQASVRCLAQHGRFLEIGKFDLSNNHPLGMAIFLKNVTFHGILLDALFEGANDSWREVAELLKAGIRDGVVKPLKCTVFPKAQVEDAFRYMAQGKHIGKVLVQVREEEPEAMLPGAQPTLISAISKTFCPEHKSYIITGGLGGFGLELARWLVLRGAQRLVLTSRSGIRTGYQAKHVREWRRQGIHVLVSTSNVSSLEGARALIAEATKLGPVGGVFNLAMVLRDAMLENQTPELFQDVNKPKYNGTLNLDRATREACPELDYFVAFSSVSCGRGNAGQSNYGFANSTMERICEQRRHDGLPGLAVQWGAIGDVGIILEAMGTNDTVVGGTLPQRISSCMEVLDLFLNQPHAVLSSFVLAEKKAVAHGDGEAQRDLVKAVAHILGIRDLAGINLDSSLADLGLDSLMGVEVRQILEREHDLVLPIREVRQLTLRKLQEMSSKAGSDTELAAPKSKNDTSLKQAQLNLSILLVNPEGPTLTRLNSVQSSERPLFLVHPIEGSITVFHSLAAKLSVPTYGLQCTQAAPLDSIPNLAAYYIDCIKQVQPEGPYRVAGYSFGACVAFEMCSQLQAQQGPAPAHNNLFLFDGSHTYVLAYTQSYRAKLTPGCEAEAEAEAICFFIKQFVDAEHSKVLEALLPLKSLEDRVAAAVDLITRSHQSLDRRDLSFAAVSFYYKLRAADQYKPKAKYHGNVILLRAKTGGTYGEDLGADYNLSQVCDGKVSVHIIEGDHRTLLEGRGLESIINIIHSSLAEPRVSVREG
In short: (§1)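 Rat liver FAS purified, about 90% pure by SDS-PAGE with Coomassie staining. Enzyme, compound, NADPH and acetyl-CoA preincubated in K2HPO4 buffer pH 7.0 for 30 min at 37 °C. Malonyl-CoA then added and NADPH oxidation followed at 340 nm for 3 min at 37 °C. IC50 by linear regression, mean of triplicates. Single-point data given as % inhibition at 60 µM.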

[3] = Cytotoxicity against human HLF by MTT assay; format: cell-based; details: HLF cells, read-out: TC50 (the source's name)
In short: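 Human embryonic lung fibroblasts (HLF), viability read by MTT method. TC50 values are means of three experiments.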

[4] = system: HL-60; experiment: Cytotoxicity against human HL60 cells assessed as cell viability after 2 hrs by MTT assay; format: functional, cell-based; details: HL-60, 2 h
In short: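 HL60 cells in exponential growth suspended in 1640 medium, about 2×10^4 cells/well. Serially diluted compound (DMSO solution) added, then 2 h incubation at 37 °C in 5% CO2. Viable cells counted by MTT. […] given ± SD from three repeats.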

[5] = system: HeLa; experiment: Cytotoxicity against human HeLa cells after 20 hrs by trypan blue exclusion assay; format: functional, cell-based
In short: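 HeLa cells kept in DMEM with 10% fetal calf serum at 37 °C, 5% CO2, for 24 h. About 2.5×10^4 cells/well exposed to graded concentrations (DMSO solution) for 20 h. Cells then trypsinized and counted by trypan-blue exclusion. Three repeats gave SD.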

[6] = biological target: Fatty acid synthase (Rattus norvegicus) (UniProt P12785); experiment: Inhibition of rat liver FAS at 60 uM by Coomassie blue staining; in short: as §1
Sequence of Fatty acid synthase (Rattus norvegicus) (P12785 whole entry): as above

Structure (SMILES) | IC50 [2] | CC50 [3] | inhibition [6] | other results
C=C1C(=O)O[C@H](CCCCCCCC)[C@H]1C(=O)O | – | – | – | selectivity ratio [1]: 5.61
C=C1C(=O)S[C@H](CCCCCCCC)[C@H]1C(=O)O | 2.56 µM | 23.7 µM | – | selectivity ratio [1]: 9.26; IC50 [4]: 5.38 µM; IC50 [5]: 46.1 µM
C=C1C(=O)S[C@H](CCCCCC)[C@H]1C(=O)O | 16.7 µM | 96.4 µM | – | selectivity ratio [1]: 5.76
C=C1C(=O)S[C@H](CCCCCCCCCCC)[C@H]1C(=O)O | 0.79 µM | 4.75 µM | – | –
C=C1C(=O)S[C@H](CCCCCCCCC)[C@H]1C(=O)O | 2.28 µM | 6.86 µM | – | –
C=C1C(=O)S[C@H](CCCCCCCCCC)[C@H]1C(=O)O | 1.19 µM | 6.8 µM | – | –
CCCCCCCCCC[C@H]1OC(=O)C(=C(C)C)[C@@H]1C(=O)O (relative stereo) | 122 µM | > 200 µM | – | –
CCCCCCCCCCC[C@@H]1OC(=O)c2ccccc2[C@H]1C(=O)O (relative stereo) | 19.5 µM | 94.2 µM | – | selectivity ratio [1]: 4.84
CCCCCCCC[C@@H]1OC(=O)c2ccccc2[C@H]1C(=O)O (relative stereo) | 88.6 µM | – | – | –
CCCCCCCCC[C@@H]1OC(=O)c2ccccc2[C@H]1C(=O)O (relative stereo) | 29.8 µM | – | – | –
CCCCCCCCCCC[C@H]1OC(=O)C(=C(C)C)[C@@H]1C(=O)O (relative stereo) | 27.5 µM | 153 µM | – | selectivity ratio [1]: 5.57
CCCCCCCCCC[C@@H]1OC(=O)c2ccccc2[C@H]1C(=O)O (relative stereo) | 24.2 µM | > 200 µM | – | –
CCCCCCCCC[C@H]1OC(=O)C(=C(C)C)[C@@H]1C(=O)O (relative stereo) | – | – | 38.4% | –
CCCCCCCCC[C@H]1OC(=O)C(C)(C)[C@@H]1C(=O)O (relative stereo) | – | – | 23.8% | –
CCCCCCCC[C@H]1OC(=O)C(=C(C)C)[C@@H]1C(=O)O (relative stereo) | – | – | 17.4% | –
CCCCCCCC[C@H]1OC(=O)C(C)(C)[C@@H]1C(=O)O (relative stereo) | – | – | 16.7% | –
CCCCCCC[C@@H]1OC(=O)c2ccccc2[C@H]1C(=O)O (relative stereo) | – | – | 35.9% | –
CCCCCC[C@@H]1OC(=O)c2ccccc2[C@H]1C(=O)O (relative stereo) | – | – | 19.4% | –
